The target in test [1] is Mitogen-activated protein kinase 11 (Homo sapiens) (UniProt Q15759). The experiment in a line: Inhibition of P38beta assessed as residual enzyme activity at 10 uM relative to untreated control. In outline: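 Kinases of human origin, except CK1δ, which is rat. Run in 50 mM Tris/HCl pH 7.5, 0.1 mM EGTA, 0.1% 2-mercaptoethanol and 10 mM Mg acetate, with [γ-33P]ATP at 20 µM, 30 min at 21 °C. Acid-stopped and captured on P81 filters. Compound tested at 10 µM; residual % of uninhibited control, duplicate determinations.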

Test [2] deals with Serine/threonine-protein kinase PAK 4 (Homo sapiens) (UniProt O96013). The experiment in a line: Inhibition of PAK4 assessed as residual enzyme activity at 10 uM relative to untreated control. In outline:
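Radiometric filter-binding assay at 21 °C for 30 min. Mix: 50 mM Tris/HCl pH 7.5, 0.1 mM EGTA, 0.1% 2-mercaptoethanol, 10 mM Mg acetate and [γ-33P]ATP (800 cpm/pmol) at 5 µM. Stopped with orthophosphoric acid and spotted on P81. Compound at 10 µM; activity given as % remaining versus no-inhibitor control, duplicates. Kinases human full-length unless noted.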

In test [3] the target is T1, MAP kinase-activated protein kinase 5 (Homo sapiens) (UniProt Q8IW41).
T1 sequence (whole entry): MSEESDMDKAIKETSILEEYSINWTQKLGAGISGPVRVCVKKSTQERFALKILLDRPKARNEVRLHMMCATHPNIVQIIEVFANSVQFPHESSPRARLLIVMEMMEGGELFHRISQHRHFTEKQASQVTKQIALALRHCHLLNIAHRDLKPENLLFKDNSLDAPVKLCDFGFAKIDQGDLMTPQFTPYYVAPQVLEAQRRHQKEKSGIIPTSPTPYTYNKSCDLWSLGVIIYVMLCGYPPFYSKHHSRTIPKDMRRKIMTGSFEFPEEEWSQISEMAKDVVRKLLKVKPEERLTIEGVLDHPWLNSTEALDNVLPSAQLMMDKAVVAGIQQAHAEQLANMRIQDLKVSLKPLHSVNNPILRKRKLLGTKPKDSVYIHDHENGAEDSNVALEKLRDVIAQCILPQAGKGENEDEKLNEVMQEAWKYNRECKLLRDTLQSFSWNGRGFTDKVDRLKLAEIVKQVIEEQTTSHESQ
The experiment in a line: Inhibition of PRAK assessed as residual enzyme activity at 10 uM relative to untreated control.

Test [4] deals with T2, Serine/threonine-protein kinase BRSK2 (Homo sapiens) (UniProt Q8IWQ3).
T2 sequence (whole entry): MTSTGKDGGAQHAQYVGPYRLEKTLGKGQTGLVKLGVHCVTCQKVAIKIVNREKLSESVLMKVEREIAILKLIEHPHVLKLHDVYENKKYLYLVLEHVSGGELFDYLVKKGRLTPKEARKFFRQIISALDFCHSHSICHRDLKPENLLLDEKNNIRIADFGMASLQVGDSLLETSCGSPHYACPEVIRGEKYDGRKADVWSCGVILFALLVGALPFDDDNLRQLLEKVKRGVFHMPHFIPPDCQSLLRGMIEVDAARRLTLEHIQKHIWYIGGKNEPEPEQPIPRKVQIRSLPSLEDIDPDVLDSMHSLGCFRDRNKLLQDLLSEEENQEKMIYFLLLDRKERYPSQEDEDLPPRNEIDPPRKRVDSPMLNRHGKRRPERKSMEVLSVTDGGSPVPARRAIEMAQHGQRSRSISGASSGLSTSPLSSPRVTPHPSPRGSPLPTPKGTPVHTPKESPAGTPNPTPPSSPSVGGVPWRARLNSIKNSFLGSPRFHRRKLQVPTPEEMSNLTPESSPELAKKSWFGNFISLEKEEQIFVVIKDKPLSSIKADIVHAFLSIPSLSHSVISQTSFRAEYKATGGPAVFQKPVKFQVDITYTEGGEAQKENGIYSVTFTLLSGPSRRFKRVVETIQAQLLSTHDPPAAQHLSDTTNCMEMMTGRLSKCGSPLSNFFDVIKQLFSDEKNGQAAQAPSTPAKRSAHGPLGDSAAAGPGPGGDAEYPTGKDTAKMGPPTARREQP
The experiment in a line: Inhibition of BRSK2 assessed as residual enzyme activity at 10 uM relative to untreated control. In outline:
(§1)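 Assayed with [γ-33P]ATP at 50 µM and 10 mM Mg acetate in 50 mM Tris/HCl pH 7.5, 0.1 mM EGTA, 0.1% 2-mercaptoethanol, 30 min, 21 °C. Phosphoric acid stop, P81 filter capture. ERK2 and Lck are mouse; AMPK is rat. 10 µM compound; % activity remaining relative to control without inhibitor, duplicates.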

For test [5], the target named is T3, Serine/threonine-protein kinase Nek2 (Homo sapiens) (UniProt P51955).
T3 sequence (whole entry): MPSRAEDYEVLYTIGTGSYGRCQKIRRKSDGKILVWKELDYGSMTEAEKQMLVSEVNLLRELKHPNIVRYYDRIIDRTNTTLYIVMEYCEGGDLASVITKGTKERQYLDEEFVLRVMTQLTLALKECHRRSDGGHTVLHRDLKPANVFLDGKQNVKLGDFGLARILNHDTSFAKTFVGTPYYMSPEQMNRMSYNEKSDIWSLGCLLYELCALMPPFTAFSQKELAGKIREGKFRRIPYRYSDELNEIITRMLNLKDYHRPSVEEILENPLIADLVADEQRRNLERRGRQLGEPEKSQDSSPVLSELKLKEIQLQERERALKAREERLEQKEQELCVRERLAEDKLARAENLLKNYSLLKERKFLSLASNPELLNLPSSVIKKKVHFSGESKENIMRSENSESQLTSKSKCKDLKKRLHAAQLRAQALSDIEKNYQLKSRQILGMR
The test is described as follows: Inhibition of NEK2alpha assessed as residual enzyme activity at 10 uM relative to untreated control. In outline:
as §1

The record followed here is ChEMBL document CHEMBL1154186, “Synthesis, kinase inhibitory potencies, and in vitro antiproliferative evaluation of new Pim kinase inhibitors” (J Med Chem, 2009).

Chain of Mitogen-activated protein kinase 11 (Homo sapiens) (Q15759 whole entry): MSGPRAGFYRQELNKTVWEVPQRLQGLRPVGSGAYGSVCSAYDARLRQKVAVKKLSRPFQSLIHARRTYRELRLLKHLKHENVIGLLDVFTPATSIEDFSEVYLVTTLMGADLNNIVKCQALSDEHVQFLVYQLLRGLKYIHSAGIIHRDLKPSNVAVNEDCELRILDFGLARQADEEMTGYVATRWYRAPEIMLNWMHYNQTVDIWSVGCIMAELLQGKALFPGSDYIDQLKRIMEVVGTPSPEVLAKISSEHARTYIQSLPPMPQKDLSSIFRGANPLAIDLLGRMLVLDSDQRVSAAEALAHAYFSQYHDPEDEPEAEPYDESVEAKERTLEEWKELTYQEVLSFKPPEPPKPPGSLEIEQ
Chain of Serine/threonine-protein kinase PAK 4 (Homo sapiens) (O96013 whole entry, looked up): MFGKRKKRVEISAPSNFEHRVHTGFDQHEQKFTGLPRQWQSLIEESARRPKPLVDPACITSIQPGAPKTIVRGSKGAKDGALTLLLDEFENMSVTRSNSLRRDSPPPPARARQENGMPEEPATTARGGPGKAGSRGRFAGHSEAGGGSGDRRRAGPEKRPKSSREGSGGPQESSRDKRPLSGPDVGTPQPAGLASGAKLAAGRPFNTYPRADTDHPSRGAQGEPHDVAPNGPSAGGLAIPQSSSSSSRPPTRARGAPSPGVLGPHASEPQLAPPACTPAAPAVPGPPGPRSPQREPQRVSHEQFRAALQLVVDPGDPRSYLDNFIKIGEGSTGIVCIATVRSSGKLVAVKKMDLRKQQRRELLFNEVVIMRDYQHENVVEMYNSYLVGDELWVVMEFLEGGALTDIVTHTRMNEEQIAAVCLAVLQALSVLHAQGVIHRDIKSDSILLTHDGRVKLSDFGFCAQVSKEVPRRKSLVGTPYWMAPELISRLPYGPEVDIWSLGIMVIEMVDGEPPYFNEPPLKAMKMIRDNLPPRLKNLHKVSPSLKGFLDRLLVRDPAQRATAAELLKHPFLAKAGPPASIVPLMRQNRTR

As to `O=Cc1c[nH]c2c1ccc1c3ccccc3[nH]c12`, the Activity in test [1] amounted to 80%; in test [2], 88%; in test [3], 72%; in test [4], 22%; in test [5] it was 88%.

Consider `c1ccc2c(c1)[nH]c1c3cc[nH]c3ccc21`, for which the Activity in test [1] amounted to 91%; in test [2], 84%; in test [3], 114%; in test [4] it was 76%; in test [5] it was 96%.

In the case of `O=Cc1c[nH]c2ccc3c4ccccc4[nH]c3c12`, the Activity stood at 96% in test [1]; 88% in test [2]; 114% in test [3]; 101% in test [4]; 100% in test [5].

On to `c1ccc2c(c1)[nH]c1c2ccc2cc[nH]c21`, for which the Activity in test [1] is 100%; in test [2], 84%; in test [3] it was 97%; in test [4] it was 58%; in test [5], 104%.
